Results as given in ChEMBL document CHEMBL1687853, “Increased glycolytic ATP synthesis is associated with tafenoquine resistance in Leishmania major” (Antimicrob Agents Chemother, 2011).
Calls of active or inactive are those of the source. The rule behind the calls is not given here.

Key:
[1] = test system: Leishmania major; assay: Resistant index, ratio of EC50 for tafenoquine-resistant promastigotes of Leishmania major R4 to EC50 for promastigotes of Leishmania major MHOM/JL/80/Friedlin; format: functional
Method in brief: (§1)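 L. major Friedlin promastigotes, wild type or TFQ-resistant R4, were grown at 28°C in modified RPMI 1640 with 20% heat-inactivated FBS. R4 was selected stepwise from 2.5 to 4 μM TFQ over 10 weeks and kept in 4 μM. Parasites were exposed to increasing drug concentrations for 72 h at 28°C and viability was read by MTT. EC50 is 50% growth inhibition; resistance index is the R4/WT EC50 ratio.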

[2] = test system: Leishmania major; assay: Antileishmanial activity against tafenoquine-resistant promastigotes of Leishmania major R4 assessed as inhibition of parasite growth after 72 hrs by MTT assay; format: functional, organism-based; settings: R4, 72 h; method in brief: as §1
[3] = test system: Leishmania major; assay: Antileishmanial activity against wild type promastigotes of Leishmania major MHOM/JL/80/Friedlin assessed as inhibition of parasite growth after 72 hrs by MTT assay; format: functional, organism-based; method in brief: as §1
[4] = test system: Leishmania major; assay: Induction of acidification in wild type promastigotes of Leishmania major MHOM/JL/80/Friedlin assessed as decrease of pH at 5 uM after 30 mins; format: functional, organism-based
Method in brief: (§2)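 Promastigotes were loaded with BCECF-AM (5 µg/ml) in pH 7.4 standard buffer for 30 min at 28°C and washed twice. Cells at 2 × 10^7/ml in culture medium then received 20 mM sodium azide or 5 µM TFQ for 1, 3, 5, 10 or 30 min. The ratio at excitation 490/440 nm, emission 535 nm, was converted to pHi with a nigericin calibration curve.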

[5] = test system: Leishmania major; assay: Induction of acidification in tafenoquine-resistant promastigotes of Leishmania major revert R4 assessed as decrease of pH at 5 uM after 30 mins; format: functional, organism-based
Method in brief: (§3)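 R4 or revertant promastigotes (R4 grown 1 month drug-free) were loaded with BCECF-AM (5 μg/ml, 30 min, 28°C) and washed. Cells at 2 × 10^7/ml in culture medium then received 5 μM TFQ or 20 mM sodium azide for 1–30 min. pHi came from the 490/440 nm excitation ratio (emission 535 nm), calibrated with nigericin-treated cells at set pH values.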

[6] = test system: Leishmania major; assay: Induction of acidification in wild type promastigotes of Leishmania major MHOM/JL/80/Friedlin assessed as decrease of pH at 20 mM after 30 mins; format: functional, organism-based; method in brief: as §2
[7] = test system: Leishmania major; assay: Drug uptake in promastigotes of tafenoquine-resistant promastigotes of Leishmania major revert R4 assessed per mg of protein at 5 uM after 15 mins by spectrofluorometric technique; format: ADME, organism-based; settings: in vivo, 0.25 h
Method in brief: (§4)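 Promastigotes at 2 × 10^7/ml were given 5 μM TFQ for 15 min at 28°C in culture medium, washed twice with PBS and lysed in 10% SDS, pH 4. TFQ was read fluorimetrically with excitation at 340 nm and emission at 360–460 nm. For the alkalinization condition, parasites were pretreated with 20 mM NH4Cl for 1 min and then given TFQ in the continued presence of NH4Cl for 15 min.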

[8] = test system: Leishmania major; assay: Effect on ATP synthesis in wild type promastigotes of Leishmania major MHOM/JL/80/Friedlin assessed as decrease of ATP level up to 20 uM after 60 mins by celltiter- glo luminescent assay; format: functional, organism-based
Method in brief: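 Promastigotes at 4 × 10^6/ml were held in culture medium with TFQ at 1, 2, 5, 10 or 20 µM for 60 min. Cells were mixed 1:1 with CellTiter-Glo and kept 10 min in the dark. Luminescence, proportional to ATP, was then read.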

[9] = test system: Leishmania major; assay: Induction of acidification in tafenoquine-resistant promastigotes of Leishmania major R4 assessed as decrease of pH at 20 mM after 30 mins; format: functional, organism-based; method in brief: as §3
[10] = test system: Leishmania major; assay: Drug uptake in promastigotes of tafenoquine-resistant promastigotes of Leishmania major R4 assessed per mg of protein at 5 uM after 15 mins by spectrofluorometric technique; format: ADME, organism-based; settings: in vivo, 0.25 h; method in brief: as §4
[11] = test system: Leishmania major; assay: Drug uptake in wild type promastigotes of Leishmania major MHOM/JL/80/Friedlin at 2 uM after 5 mins by spectrofluorometric technique; format: ADME, organism-based; settings: in vivo
[12] = test system: Leishmania major; assay: Drug uptake in promastigotes of tafenoquine-resistant promastigotes of Leishmania major R4 at 2.5 uM after 5 mins by spectrofluorometric technique; format: ADME, organism-based; settings: in vivo
[13] = test system: Leishmania major; assay: Drug uptake in promastigotes of tafenoquine-resistant promastigotes of Leishmania major R4 assessed per mg of protein at 5 uM after 15 mins by spectrofluorometric technique in presence of ammonium chloride; settings: in vitro, 0.25 h
[14] = test system: Leishmania major; assay: Drug uptake in promastigotes of tafenoquine-resistant promastigotes of Leishmania major revert R4 at 5 uM after 5 mins by spectrofluorometric technique; format: ADME, organism-based; settings: in vivo
[15] = test system: Leishmania major; assay: Induction of acidification in tafenoquine-resistant promastigotes of Leishmania major R4 assessed as decrease of pH at 5 uM after 30 mins; format: functional, organism-based; method in brief: as §3
[16] = test system: Leishmania major; assay: Effect on ATP synthesis in tafenoquine-resistant promastigotes of Leishmania major R4 assessed as increase of ATP level at up to 20 uM after 60 mins by celltiter- glo luminescent assay; format: functional, organism-based
Method in brief: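 Promastigotes at 4 × 10^6/ml were incubated in culture medium with 1, 2, 5, 10 or 20 μM TFQ for 60 min. ATP was measured by CellTiter-Glo: an aliquot was mixed with an equal volume of reagent, held 10 min in the dark, and luminescence was read.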

[17] = test system: Leishmania major; assay: Drug uptake in wild type promastigotes of Leishmania major MHOM/JL/80/Friedlin assessed per mg of protein at 5 uM after 15 mins by spectrofluorometric technique; format: ADME, organism-based; settings: in vivo, 0.25 h
Method in brief: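 L. major Friedlin promastigotes, grown 48 h at 28°C in RPMI 1640 with 20% iFBS, were used at 2 × 10^7/ml. Cells were exposed to 5 µM TFQ for 15 min at 28°C in culture medium, washed twice in PBS and lysed in 10% SDS, pH 4. Emission was read at 360–460 nm with excitation at 340 nm.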

[18] = test system: Leishmania major; assay: Drug uptake in wild type promastigotes of Leishmania major MHOM/JL/80/Friedlin assessed per mg of protein at 5 uM after 15 mins by spectrofluorometric technique in presence of ammonium chloride; settings: in vivo, 0.25 h
[19] = test system: Leishmania major; assay: Drug uptake in promastigotes of tafenoquine-resistant promastigotes of Leishmania major revert R4 assessed per mg of protein at 5 uM after 15 mins by spectrofluorometric technique in presence of ammonium chloride; settings: in vitro, 0.25 h
[20] = test system: Leishmania major; assay: Induction of acidification in tafenoquine-resistant promastigotes of Leishmania major revert R4 assessed as decrease of pH at 20 mM after 30 mins; format: functional, organism-based; method in brief: as §3

SMILES | Ratio EC50 [1] | EC50 [2] | EC50 [3] | further results
CCN(CC)CCCCCCNc1cc(OC)cc2c(C)ccnc12.Cl.Cl | 2 | 24.5 µM | 12 µM | 
C[C@@H]1[C@H](O)[C@@H](C)/C=C/C=C/C=C/C=C/C=C/C=C/C=C/[C@H](O[C@@H]2O[C@H](C)[C@@H](O)[C@H](N)[C@@H]2O)C[C@@H]2O[C@](O)(C[C@@H](O)C[C@@H](O)[C@H](O)CC[C@@H](O)C[C@@H](O)CC(=O)O[C@H]1C)C[C@H](O)[C@H]2C(=O)O [AMPHOTERICIN B] | 1.7 | 3.16 µM | 1.87 µM | 
CCN(CC)CCCC(C)Nc1ccnc2cc(Cl)ccc12 (stereo not drawn) [CHLOROQUINE] | 1.3 | 23.8 µM | 18.8 µM | 
COc1cccc2c1C(=O)c1c(O)c3c(c(O)c1C2=O)C[C@@](O)(C(C)=O)C[C@@H]3O[C@H]1C[C@H](N)[C@H](O)[C@H](C)O1 [DAUNORUBICIN] | 1.7 | 0.38 µM | 0.22 µM | 
CC(=O)N1CCN(c2ccc(OCC3COC(Cn4ccnc4)(c4ccc(Cl)cc4Cl)O3)cc2)CC1 (stereo not drawn) [KETOCONAZOLE] | 1.4 | 28.1 µM | 20 µM | 
OC(c1cc(C(F)(F)F)nc2c(C(F)(F)F)cccc12)C1CCCCN1 (stereo not drawn) [MEFLOQUINE] | 1.1 | 13.9 µM | 12.5 µM | 
CCCCCCCCCCCCCCCCOP(=O)([O-])OCC[N+](C)(C)C [MILTEFOSINE] | 1.5 | 25.7 µM | 17.7 µM | 
NC[C@@H]1O[C@H](O[C@H]2[C@@H](O)[C@H](O[C@@H]3[C@@H](O)[C@H](N)C[C@H](N)[C@H]3O[C@H]3O[C@H](CO)[C@@H](O)[C@H](O)[C@H]3N)O[C@@H]2CO)[C@H](N)[C@@H](O)[C@@H]1O [PAROMOMYCIN] | 1 | 3.98 µM | 4.29 µM | 
N=C(N)c1ccc(OCCCCCOc2ccc(C(=N)N)cc2)cc1 [PENTAMIDINE] | 1.8 | 0.45 µM | 0.28 µM | 
COc1cc(NC(C)CCCN)c2ncccc2c1 (stereo not drawn) [PRIMAQUINE] | 1.9 | 53 µM | 27.7 µM | 
C=C[C@H]1CN2CC[C@H]1C[C@H]2[C@H](O)c1ccnc2ccc(OC)cc12 [QUININE] | 1 | 9.53 µM | 9.41 µM | 
COc1cc(C)c2c(Oc3cccc(C(F)(F)F)c3)c(OC)cc(NC(C)CCCN)c2n1 (stereo not drawn) [TAFENOQUINE] | 2.5 | 5.49 µM | 2.24 µM | Activity [4]: Active; Activity [5]: Active; Activity [6]: Active; Drug uptake [7]: 9657 a.u.; Activity [8]: Active; Activity [9]: inactive; Drug uptake [10]: 8809 a.u.; Drug uptake [11]: Active; Drug uptake [12]: Active; Drug uptake [13]: 8462 a.u.; Drug uptake [14]: Active; Activity [15]: inactive; Activity [16]: Active; Drug uptake [17]: 10775 a.u.; Drug uptake [18]: 7009 a.u.; Drug uptake [19]: 8524 a.u.; Activity [20]: Active
